Converted amounts (≈) assume the structure as drawn.
Columns and labels:
Type in all cases: functional
[1] = Antibacterial activity against Clostridium difficile ATCC 43255 by broth microdilution method; settings: Clostridioides difficile
Method in brief: (§1)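 Broth microdilution MICs were run per CLSI M07-A8 (2009). The strain panel included C. difficile ATCC 43255, E. faecalis ATCC 29212 and S. pyogenes ATCC BAA-595.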

[2] = tested on: Enterococcus faecium; assay: Antibacterial activity against Enterococcus faecium 7130724 by broth microdilution method
[3] = tested on: Staphylococcus aureus; assay: Antibacterial activity against Staphylococcus aureus A4.018 by broth microdilution method
[4] = tested on: Enterococcus faecalis; assay: Antibacterial activity against Enterococcus faecalis ATCC 29212 by broth microdilution method; method in brief: as §1
[5] = tested on: Streptococcus pyogenes; assay: Antibacterial activity against Streptococcus pyogenes ATCC BAA-595 by broth microdilution method; method in brief: as §1
[6] = tested on: Escherichia coli; assay: Inhibition of protein synthesis in Escherichia coli S30 extract at 2 uM after 75 mins by luciferase based luminescence assay relative to GE2270A

SMILES | MIC [1] [µg/mL] | MIC [2] [µg/mL] | MIC [3] [µg/mL] | MIC [4] [µg/mL] | MIC [5] [µg/mL] | inhibition at 2 µM [6] [%]
CNC(=O)C[C@@H]1NC(=O)c2csc(n2)-c2ccc(-c3nc(N(CCCCC(=O)O)C(=O)[C@H]4CC[C@H](C(=O)O)CC4)cs3)nc2-c2csc(n2)-c2csc(n2)[C@H]([C@@H](O)c2ccccc2)NC(=O)CNC(=O)c2nc(sc2COC)[C@H](C(C)C)NC(=O)c2nc1sc2C | 2 (≈ 1.48 µM) | > 32 | 16 (≈ 11.8 µM) | 32 (≈ 23.7 µM) | > 32 | 30
CNC(=O)C[C@@H]1NC(=O)c2csc(n2)-c2ccc(-c3nc(NC(=O)CC[C@H](CC(=O)O)C(=O)O)cs3)nc2-c2csc(n2)-c2csc(n2)[C@H]([C@@H](O)c2ccccc2)NC(=O)CNC(=O)c2nc(sc2COC)[C@H](C(C)C)NC(=O)c2nc1sc2C | 4 (≈ 3.15 µM) | 8 (≈ 6.31 µM) | 8 (≈ 6.31 µM) | 4 (≈ 3.15 µM) | > 32 | 30
CNC(=O)C[C@@H]1NC(=O)c2csc(n2)-c2ccc(-c3nc(N(CCCC(=O)O)C(=O)CCCC(=O)O)cs3)nc2-c2csc(n2)-c2csc(n2)[C@H]([C@@H](O)c2ccccc2)NC(=O)CNC(=O)c2nc(sc2COC)[C@H](C(C)C)NC(=O)c2nc1sc2C | > 4 | > 32 | > 32 | > 32 | > 32 | 30
CNC(=O)C[C@@H]1NC(=O)c2csc(n2)-c2ccc(-c3nc(N(CCCCC(=O)O)C(=O)C[C@H]4CC[C@H](C(=O)O)CC4)cs3)nc2-c2csc(n2)-c2csc(n2)[C@H]([C@@H](O)c2ccccc2)NC(=O)CNC(=O)c2nc(sc2COC)[C@H](C(C)C)NC(=O)c2nc1sc2C | 0.25 (≈ 0.183 µM) | > 32 | 4 (≈ 2.93 µM) | 8 (≈ 5.86 µM) | 32 (≈ 23.4 µM) | 30
CNC(=O)C[C@@H]1NC(=O)c2csc(n2)-c2ccc(-c3nc(N(CCCCC(=O)O)C(=O)N[C@H]4CC[C@H](C(=O)O)CC4)cs3)nc2-c2csc(n2)-c2csc(n2)[C@H]([C@@H](O)c2ccccc2)NC(=O)CNC(=O)c2nc(sc2COC)[C@H](C(C)C)NC(=O)c2nc1sc2C | 1 (≈ 0.732 µM) | > 32 | 16 (≈ 11.7 µM) | 16 (≈ 11.7 µM) | 32 (≈ 23.4 µM) | 30
CNC(=O)C[C@@H]1NC(=O)c2csc(n2)-c2ccc(-c3nc(NC(=O)CC[C@@H](CC(=O)O)C(=O)O)cs3)nc2-c2csc(n2)-c2csc(n2)[C@H]([C@@H](O)c2ccccc2)NC(=O)CNC(=O)c2nc(sc2COC)[C@H](C(C)C)NC(=O)c2nc1sc2C | 4 (≈ 3.15 µM) | 32 (≈ 25.2 µM) | 32 (≈ 25.2 µM) | 16 (≈ 12.6 µM) | > 32 | 30
CNC(=O)C[C@@H]1NC(=O)c2csc(n2)-c2ccc(-c3nc(N(C)C(=O)CCCC(=O)O)cs3)nc2-c2csc(n2)-c2csc(n2)[C@H]([C@@H](O)c2ccccc2)NC(=O)CNC(=O)c2nc(sc2COC)[C@H](C(C)C)NC(=O)c2nc1sc2C | – | 4 (≈ 3.27 µM) | 2 (≈ 1.63 µM) | 2 (≈ 1.63 µM) | > 64 | 30
CNC(=O)C[C@@H]1NC(=O)c2csc(n2)-c2ccc(-c3nc(N(CCCC(CCCCCCC(=O)O)C(=O)O)C(=O)O[C@H]4CC[C@H](C(=O)O)CC4)cs3)nc2-c2csc(n2)-c2csc(n2)[C@H]([C@@H](O)c2ccccc2)NC(=O)CNC(=O)c2nc(sc2COC)[C@H](C(C)C)NC(=O)c2nc1sc2C (stereo not given in full) | 0.06 (≈ 0.0401 µM) | 0.5 (≈ 0.334 µM) | 1 (≈ 0.669 µM) | 0.25 (≈ 0.167 µM) | 1 (≈ 0.669 µM) | 50
CNC(=O)C[C@@H]1NC(=O)c2csc(n2)-c2ccc(-c3nc(N(CCCCC(CCC(=O)O)C(=O)O)C(=O)O[C@H]4CC[C@H](C(=O)O)CC4)cs3)nc2-c2csc(n2)-c2csc(n2)[C@H]([C@@H](O)c2ccccc2)NC(=O)CNC(=O)c2nc(sc2COC)[C@H](C(C)C)NC(=O)c2nc1sc2C (stereo not given in full) | 0.25 (≈ 0.172 µM) | 8 (≈ 5.51 µM) | 16 (≈ 11 µM) | 8 (≈ 5.51 µM) | 8 (≈ 5.51 µM) | 50
CNC(=O)C[C@@H]1NC(=O)c2csc(n2)-c2ccc(-c3nc(N(CCCCC(=O)O)C(=O)NCCCC(=O)O)cs3)nc2-c2csc(n2)-c2csc(n2)[C@H]([C@@H](O)c2ccccc2)NC(=O)CNC(=O)c2nc(sc2COC)[C@H](C(C)C)NC(=O)c2nc1sc2C | 4 (≈ 3.02 µM) | > 32 | 32 (≈ 24.1 µM) | > 32 | > 32 | 30
CNC(=O)C[C@@H]1NC(=O)c2csc(n2)-c2ccc(-c3nc(N(CCCCC(=O)O)C(=O)OCC(CCCCC(=O)O)CC(=O)O)cs3)nc2-c2csc(n2)-c2csc(n2)[C@H]([C@@H](O)c2ccccc2)NC(=O)CNC(=O)c2nc(sc2COC)[C@H](C(C)C)NC(=O)c2nc1sc2C (stereo not given in full) | 1 (≈ 0.701 µM) | 8 (≈ 5.61 µM) | 8 (≈ 5.61 µM) | 8 (≈ 5.61 µM) | 32 (≈ 22.4 µM) | 50
CNC(=O)C[C@@H]1NC(=O)c2csc(n2)-c2ccc(-c3nc(N(CCCCC(=O)O)C(=O)OC(CCCCC(=O)O)CCC(=O)O)cs3)nc2-c2csc(n2)-c2csc(n2)[C@H]([C@@H](O)c2ccccc2)NC(=O)CNC(=O)c2nc(sc2COC)[C@H](C(C)C)NC(=O)c2nc1sc2C (stereo not given in full) | 2 (≈ 1.4 µM) | 32 (≈ 22.4 µM) | 32 (≈ 22.4 µM) | 16 (≈ 11.2 µM) | > 32 | 50
CNC(=O)C[C@@H]1NC(=O)c2csc(n2)-c2ccc(-c3nc(N(CCCCC(=O)O)C(=O)O[C@H]4CC[C@](CCCCC(=O)O)(C(=O)O)CC4)cs3)nc2-c2csc(n2)-c2csc(n2)[C@H]([C@@H](O)c2ccccc2)NC(=O)CNC(=O)c2nc(sc2COC)[C@H](C(C)C)NC(=O)c2nc1sc2C | 0.03 (≈ 0.0205 µM) | 1 (≈ 0.682 µM) | 1 (≈ 0.682 µM) | 0.5 (≈ 0.341 µM) | 4 (≈ 2.73 µM) | 50
CNC(=O)C[C@@H]1NC(=O)c2csc(n2)-c2ccc(-c3nc(N(CC(CC(=O)O)OC)C(=O)O[C@H]4CC[C@H](C(=O)O)CC4)cs3)nc2-c2csc(n2)-c2csc(n2)[C@H]([C@@H](O)c2ccccc2)NC(=O)CNC(=O)c2nc(sc2COC)[C@H](C(C)C)NC(=O)c2nc1sc2C (stereo not given in full) | 0.06 (≈ 0.0434 µM) | 1 (≈ 0.723 µM) | 1 (≈ 0.723 µM) | 1 (≈ 0.723 µM) | 4 (≈ 2.89 µM) | 67
CNC(=O)C[C@@H]1NC(=O)c2csc(n2)-c2ccc(-c3nc(N(CCCCC(=O)O)C(=O)O[C@]4(CCCCC(=O)O)CC[C@@H](C(=O)O)CC4)cs3)nc2-c2csc(n2)-c2csc(n2)[C@H]([C@@H](O)c2ccccc2)NC(=O)CNC(=O)c2nc(sc2COC)[C@H](C(C)C)NC(=O)c2nc1sc2C | – | 8 (≈ 5.45 µM) | 8 (≈ 5.45 µM) | 4 (≈ 2.73 µM) | 16 (≈ 10.9 µM) | 50
CNC(=O)C[C@@H]1NC(=O)c2csc(n2)-c2ccc(-c3nc(N(CCCCC(=O)O)C(=O)N4CCC(C(=O)O)CC4)cs3)nc2-c2csc(n2)-c2csc(n2)[C@H]([C@@H](O)c2ccccc2)NC(=O)CNC(=O)c2nc(sc2COC)[C@H](C(C)C)NC(=O)c2nc1sc2C | > 4 | > 32 | > 32 | > 32 | > 32 | 30
CNC(=O)C[C@@H]1NC(=O)c2csc(n2)-c2ccc(-c3nc(NC(=O)N4C[C@H](CCC(=O)O)C[C@H](CCC(=O)O)C4)cs3)nc2-c2csc(n2)-c2csc(n2)[C@H]([C@@H](O)c2ccccc2)NC(=O)CNC(=O)c2nc(sc2COC)[C@H](C(C)C)NC(=O)c2nc1sc2C | 0.25 (≈ 0.185 µM) | 4 (≈ 2.96 µM) | 4 (≈ 2.96 µM) | 2 (≈ 1.48 µM) | 4 (≈ 2.96 µM) | 30

From ChEMBL document CHEMBL2062386, “Discovery of LFF571: an investigational agent for Clostridium difficile infection” (J Med Chem, 2012)
